Screening data (PubChem BioAssay)
Shown are actives, neighbours in structure and some others; about 3.7% of the full set was active somewhere.
KCNK3 block = human KCNK3 channel inhibition, primary screen. CHO-KCNK3 thallium flux, FluxOR fluorescence; active compounds read low. B-score at 10 µM. 340,000 compounds, 0.84% hits;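 active means B-score under library mean minus 4 SD, starting fluorescence ratio at most library mean plus 5 SD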;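 further: more negative B-score means stronger inhibition of thallium flux through KCNK3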
KCNK9 block = human KCNK9 channel inhibition | B-score at 10 µM | AID 488922 | 310,000 compounds, 1.2% hits | HEK293 KCNK9, FluxOR thallium flux fluorescence; active compounds read low | Q9NPC2;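 active means ratio B-score over 3 SD below the library mean, with starting fluorescence within 5 SD of its mean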;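 further: negative B-score means less thallium flux so channel inhibition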
KCNQ1 pot = potentiates or activates the human KCNQ1 potassium channel; AID 2648; P51787; CHO-K1 KCNQ1, thallium flux FluxOR fluorescence; active compounds read high; B-score at 10 µM; 310,000 compounds, 0.35% hits;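 active means fluorescence ratio B-score, a plate-corrected score, at least three library SD, with initial intensity B-score within 5 SD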
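Test system: CHO-K1 cells stably expressing KCNQ1 / Medium: assay buffer / Also added: depolarizing K+/Tl+ stimulus, K2SO4 and Tl2SO4 each 12.5 mM in 5x stock / Incubation: 90 min dye loading and 20 min compound exposure, both at room temperature / Signal: thallium influx via FluxOR fluorescence, kinetic imaging / Evaluation: B score of baseline-normalized fluorescence ratio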
hERG protect = compounds protecting human hERG from proarrhythmic drug block | Q12809 | CHO-hERG, FluxOR thallium flux, dofetilide IC70 present | activation (rescue from dofetilide block), less the hit threshold, % at 10 µM | 310,000 compounds, 0.51% hits | AID 1511;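 active means activation above the mean of controls blocked by dofetilide plus 5 SD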;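 further: thallium influx through hERG after potassium depolarization seen as dye fluorescence rise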
Target sequence (Q12809 whole entry, looked up): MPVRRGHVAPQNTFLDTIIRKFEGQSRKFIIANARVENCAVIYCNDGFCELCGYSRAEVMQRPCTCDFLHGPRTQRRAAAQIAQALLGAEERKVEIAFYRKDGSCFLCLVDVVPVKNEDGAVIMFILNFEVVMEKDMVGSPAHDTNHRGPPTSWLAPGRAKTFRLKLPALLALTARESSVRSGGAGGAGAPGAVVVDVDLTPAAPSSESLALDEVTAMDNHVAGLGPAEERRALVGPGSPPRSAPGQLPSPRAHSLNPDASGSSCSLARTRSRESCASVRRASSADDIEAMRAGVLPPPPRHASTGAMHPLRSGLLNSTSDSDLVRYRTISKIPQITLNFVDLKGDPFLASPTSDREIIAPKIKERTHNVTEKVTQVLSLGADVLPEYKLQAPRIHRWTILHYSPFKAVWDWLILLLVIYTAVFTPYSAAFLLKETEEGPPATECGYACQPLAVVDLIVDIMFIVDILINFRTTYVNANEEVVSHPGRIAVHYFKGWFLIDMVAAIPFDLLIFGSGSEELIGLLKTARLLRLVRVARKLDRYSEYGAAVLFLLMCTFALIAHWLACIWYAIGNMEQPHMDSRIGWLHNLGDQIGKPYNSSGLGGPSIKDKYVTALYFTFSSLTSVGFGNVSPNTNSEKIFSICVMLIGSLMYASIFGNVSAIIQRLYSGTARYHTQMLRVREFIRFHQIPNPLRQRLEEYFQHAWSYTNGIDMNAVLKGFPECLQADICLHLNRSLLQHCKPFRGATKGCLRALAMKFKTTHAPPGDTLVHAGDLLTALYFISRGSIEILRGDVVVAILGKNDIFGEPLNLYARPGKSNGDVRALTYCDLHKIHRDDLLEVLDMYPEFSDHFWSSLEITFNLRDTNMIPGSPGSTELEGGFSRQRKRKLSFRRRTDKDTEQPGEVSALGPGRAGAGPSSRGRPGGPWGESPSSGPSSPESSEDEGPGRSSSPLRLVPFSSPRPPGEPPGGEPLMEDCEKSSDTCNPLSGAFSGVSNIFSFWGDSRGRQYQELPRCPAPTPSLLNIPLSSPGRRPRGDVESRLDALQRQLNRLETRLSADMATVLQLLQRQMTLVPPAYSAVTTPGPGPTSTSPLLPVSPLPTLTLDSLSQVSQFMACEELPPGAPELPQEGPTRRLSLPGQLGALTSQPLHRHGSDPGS
Kir21 inh = blocks the mouse Kir2.1 inward-rectifier potassium channel. P35561. HEK293-Kir2.1, FluxOR thallium flux fluorescence; active compounds read low. B-score at 10 µM. 310,000 compounds, 0.85% hits;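 active means fluorescence ratio B-score at or below minus 3 SD of library scores, with starting-brightness B-score within 2 SD, cut at about -4.2 in these data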;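 further: channel flux triggered by added potassium and thallium sulfate stimulus; B-score of peak minus minimum fluorescence over baseline after thallium stimulus; more negative B-score means stronger Kir2.1 block with less thallium influx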
KCNQ1 inh = human KCNQ1 channel inhibition | P51787 | CHO-K1 KCNQ1, FluxOR thallium flux fluorescence; active compounds read high | B-score at 10 µM | 310,000 compounds, 1.3% hits | AID 2642;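 active means compounds whose thallium flux B-score, printed positive for inhibition, exceeds three library SD while starting fluorescence stays within three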;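 further: channel opened by potassium depolarization with thallium stimulus after 20 min compound exposure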
The depositor's hits bear a star; i = inactive; nt = no result given.

SMILES | KCNK3 block | KCNK9 block | KCNQ1 pot | hERG protect | Kir21 inh | KCNQ1 inh
O=c1cc(-c2ccccc2Cl)oc2ccc([N+](=O)[O-])c(O)c12 | i | i | i | -6 | -0.95 | i
O=C(CC(=O)c1ccccc1O)c1cccc(F)c1 | i | i | 37* | 0 | 0.27 | i
O=C(NNS(=O)(=O)c1ccc([N+](=O)[O-])cc1)c1ccc2ccccc2c1O | i | i | i | -26 | 3.6 | 7*
CN(CCCN1c2ccccc2CCc2ccccc21)CC(=O)c1ccc(Cl)cc1 | nt | i | i | -10 | -1.3 | i
Cc1cc(F)ccc1S(=O)(=O)NCC(c1cccnc1)N1CCc2ccccc21 (centres undefined) | i | i | i | -9 | -2.1 | i
CCCCNS(=O)(=O)c1ccc2nc(SCC(=O)Nc3sccc3C#N)[nH]c2c1 | i | i | i | -23 | -0.89 | 11*
NC(=O)C1=C[C@H](c2ccc(C(F)(F)F)cc2)C[C@H](OCc2ccc(CO)cc2)O1 | i | i | i | -10 | -4.8* | i
COCCNC(=O)c1ccc(CS(=O)(=O)c2cccc(C(F)(F)F)c2)o1 | i | i | i | -5 | 0.69 | i
Cc1ccc(S(=O)(=O)N2CCC(=O)N(C(COC(=O)Nc3ccccc3)Cc3ccccc3)CC2)cc1 (centres undefined) | i | -6.7* | i | -16 | -0.1 | i
Cc1ccccc1OC(C)C(=O)NCCC1=CCCCC1 (centres undefined) | i | i | i | -7 | -8.9* | i
CC(C)n1c(CSCc2ccc(Cl)cc2Cl)n[nH]c1=S | i | i | i | -6 | -4.5* | i
CCCOc1ccc(C(=O)NNC(=S)NC(=O)c2cccs2)cc1 | i | i | 38* | 8.8* | -0.39 | i
CCOC(=O)Cn1c(COc2ccccc2OC)[n+](C)c2ccccc21 | i | i | i | -7 | 0.05 | i
Cc1ccc(NC(=O)c2cc3ccccc3oc2=N)cc1 | i | i | i | -5 | 0.66 | i
CCN(CC)C(=O)c1ccc(NS(=O)(=O)c2ccc3[nH]c(=O)[nH]c3c2)cc1 | i | i | i | -3 | -0.46 | i
CC(NC(=O)/C(C#N)=C/c1ccc([N+](=O)[O-])o1)c1ccccc1 (centres undefined) | i | i | i | -10 | -7.7* | i
Oc1c(Cl)cc(Cl)cc1/C=N/c1nccs1 | i | i | 9* | -6 | 0.26 | i
CN(C)S(=O)(=O)c1cccc(NC(=S)N/N=C/c2ccc(O)c(O)c2O)c1 | i | i | i | -17 | -5.4* | i
COc1ccc2nc(SCC(=O)Nc3nccs3)[nH]c2c1 | i | i | i | -7 | 0.07 | i
CC(C)(C)NC(=O)C[C@H]1C[C@H](C(=O)N2CCCCC2)[C@@]2(C)c3[nH]c4ccc(Cl)cc4c3CCN2C1=O | i | nt | nt | nt | nt | nt
CCOc1ccc(C(=O)Nc2nnn(CC)n2)cc1 | i | i | i | -14 | -1.8 | i
Cc1cccc(N2CCN(C(=O)c3c(-c4ccccc4Cl)noc3C)CC2)c1C | i | i | i | -9 | 2.3 | i
Cc1cccc(N2CCN(C(=O)c3ccncc3)CC2C)c1 (centres undefined) | i | i | i | 6.1* | -0.16 | i
Cc1ccc(CN2CC(C(=O)N3CCN(c4ccccc4O)CC3)CC2=O)cc1 (centres undefined) | i | i | i | -7 | 0.26 | i
O=C(Nc1nc(-c2ccncc2)cs1)c1ccco1 | i | i | i | -8 | -0.42 | i
SMILES | KCNK3 block | KCNK9 block | KCNQ1 pot | hERG protect | Kir21 inh | KCNQ1 inh
CCOc1cc(C(=O)NC)cc(OCC)c1OCC | i | i | i | 9.7* | 1.6 | i
COc1cc(C(=O)CCN2CCC(c3ccccc3)C2)cc(OC)c1OC (centres undefined) | i | i | 11* | -15 | -1.3 | i
O=c1c(-c2cccc3ccccc23)[n+]([O-])c2ccccc2n1O | i | i | i | 9.5* | -0.38 | i
COc1ccc(C2CC(=O)c3sc(NC(C)=O)nc3C2)cc1 (centres undefined) | i | i | i | -6 | -0.7 | i
C=CCNC(=O)N1CCc2[nH]c3ccc(F)cc3c2C1 | i | i | i | -4 | 1.9 | i
CC(C)[C@H]1CN=C2N(CCNC(=O)CCC3CCCCC3)[C@H](Cc3ccc(O)cc3)CN21 | i | i | i | -4 | 1.2 | i
CCCCN(C)CC(O)Cn1cc(/C=C/C(=O)c2cccs2)c2ccccc21 (centres undefined) | i | i | i | -32 | -7 | 8*
O=C(Nc1ccc2[nH]c(=S)sc2c1)Nc1ccccc1F | i | i | 15* | 11* | 1.3 | i
Cc1cccc(NS(=O)(=O)c2c(C)noc2C)c1 | i | i | i | -4 | -1.1 | i
COc1ccc(CC(=O)Nc2nc(-c3cccnc3)cs2)cc1 | i | i | i | -5 | 0.59 | i
COc1ccc(-n2nc3c(c2NC(=O)C(C)Oc2ccccc2)CS(=O)(=O)C3)cc1 (centres undefined) | i | i | i | -8 | 1.2 | i
O=[N+]([O-])c1ccc(CNc2cccc(Cl)c2)s1 | i | i | i | -7 | -0.32 | 6*
CCc1ccc(NC(=O)C2=CC(c3ccc(OC)cc3)=NS(=O)(=O)N2C)cc1 | i | -7.6* | i | -11 | -0.37 | i
S=C(c1cn(Cc2ccccc2)c2ccccc12)N1CCOCC1 | i | i | i | -2 | -2.6 | i
O=C(COC(=O)Cc1c[nH]c2ccccc12)NC1CCCCC1 | i | i | i | -2 | -7* | i
Cc1ccc(C(C(=O)NC2CCCC2)N(C(=O)c2csnn2)C2CCCC2)o1 (centres undefined) | i | i | i | -15 | -0.23 | i
N=c1c2c(-c3ccccc3)c(-c3ccccc3)n(Cc3ccccc3)c2ncn1CCCn1ccnc1 | i | i | i | -20 | -8.7* | i
Cc1ccc(CNC(=O)c2ccc3c(c2)NC(=O)CS3)cc1 | i | i | i | -5 | -0.56 | i
CCOc1ccccc1CNCc1ccc(C(=O)O)cc1 | i | i | i | -2 | -1.5 | i
CCCOc1ccc(C(=O)NC(=S)NNC(=O)c2c(-c3ccccc3)noc2C)cc1 | i | i | 15* | -12 | 1.3 | i
CCSc1nc2ccccc2n1Cc1ccccc1F | i | i | i | -10 | -2.5 | i
Cc1ccc(-c2nc3c(Cl)cc(Cl)cc3c(=O)n2O)cc1 | i | i | 105* | 55* | 0.36 | i
Fc1ccccc1C1CC(c2ccco2)=Nc2ccccc2S1 (centres undefined) | i | -6.9* | i | -12 | -0.49 | i
O=C(CN1C(=O)COc2ccc(S(=O)(=O)N3CCCC3)cc21)NC1CCCCCCC1 | nt | i | i | -4 | -0.51 | i
